# Calls of active or inactive are those of the source. No cut-off for these calls is given here.
# How the values were obtained:
# [1] = test system: Staphylococcus aureus; assay: Antibacterial activity against methicillin-resistant Staphylococcus aureus 33815 infected in in vitro pharmacokinetic model assessed as time required to 99% killing at 750 mg, iv every 8 hrs using 10^8 CFU/ml inoculum; assay type: functional
# How it was run: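 T99 and T99.9 were taken as the times for the count to fall 99% or 99.9% from time 0, using serial viable counts over 48 h. Inoculum was 10^8 CFU/ml, grown overnight in the model before dosing.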
# [2] = test system: Staphylococcus aureus; assay: Antibacterial activity against methicillin-resistant Staphylococcus aureus 33922 infected in in vitro pharmacokinetic model assessed as reduction in viable count at 750 mg, iv every 8 hrs measured after 36 hrs using 10^6 CFU/ml inoculum; assay type: functional
# [3] = test system: Staphylococcus aureus; assay: Antibacterial activity against methicillin-sensitive Staphylococcus aureus 5956 by 10% MH broth method; assay type: functional
# How it was run: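 Broth dilution per CLSI, but in 10% Mueller-Hinton broth using nondoubling dilutions.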
# [4] = test system: Staphylococcus aureus; assay: Antibacterial activity against methicillin-resistant Staphylococcus aureus 33922 infected in in vitro pharmacokinetic model assessed as reduction in viable count at 1500 mg, iv every 8 hrs measured after 12 hrs using 10^6 CFU/ml inoculum; assay type: functional
# [5] = test system: Staphylococcus aureus; assay: AUBKC (0 to 24 hrs) in methicillin-resistant Staphylococcus aureus 33921 infected in in vitro pharmacokinetic model at 750 mg, iv every 8 hrs using 10^6 CFU/ml inoculum; assay type: functional
# How it was run: (§1)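 Single-compartment dilutional in vitro PK model at 37°C in 10% Mueller-Hinton broth, stirred, flow 132 ml/h. […] Inoculum 10^6 CFU/ml added 45 min before dosing, or 10^8 CFU/ml run overnight. Viable counts with β-lactamase neutralisation. AUBKC by log-linear trapezoidal rule, at least triplicate.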
# [6] = test system: Staphylococcus aureus; assay: T>MIC in methicillin-resistant Staphylococcus aureus 33820 infected in vitro pharmacokinetic model at 750 mg, iv every 8 hrs; assay type: functional
# [7] = test system: Staphylococcus aureus; assay: AUBKC (0 to 48 hrs) in methicillin-resistant Staphylococcus aureus 33827 infected in in vitro pharmacokinetic model at 1500 mg, iv every 8 hrs using 10^8 CFU/ml inoculum; assay type: functional; how it was run: as §1
# [8] = test system: Staphylococcus aureus; assay: T>MIC for 2-log drop in count in methicillin-resistant Staphylococcus aureus 33922 in in vitro pharmacokinetic model after 24 hrs using 10^8 CFU/ml inoculum; assay type: functional
# [9] = test system: Staphylococcus aureus; assay: Antibacterial activity against methicillin-resistant Staphylococcus aureus 33815 by broth dilution method; assay type: functional
# How it was run: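 Standard CLSI broth dilution MIC.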
# [10] = test system: Staphylococcus aureus; assay: Antibacterial activity against methicillin-sensitive Staphylococcus aureus 5956 infected in in vitro pharmacokinetic model assessed as reduction in viable count at 1500 mg, iv every 8 hrs measured after 48 hrs using 10^6 CFU/ml inoculum; assay type: functional
# [11] = test system: Staphylococcus aureus; assay: Antibacterial activity against methicillin-resistant Staphylococcus aureus 33827 infected in in vitro pharmacokinetic model assessed as reduction in viable count at 1500 mg, iv every 8 hrs measured after 36 hrs using 10^6 CFU/ml inoculum; assay type: functional
# How it was run: (§2)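 Single-compartment dilutional in vitro PK model, 10% Mueller-Hinton broth, 37°C, stirred, dilution 132 ml/h. […] Inoculum 10^6 CFU/ml (added 45 min pre-dose) or 10^8 CFU/ml (run overnight). Viable counts by spiral plating, beta-lactamase neutralization, detection limit 10^2 CFU/ml. At least triplicate.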
# [12] = test system: Staphylococcus aureus; assay: Antibacterial activity against methicillin-resistant Staphylococcus aureus 33815 assessed as viable count at 2 times of MIC after 24 hrs using 10^6 CFU/ml inoculum; assay type: functional, organism-based
# How it was run: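 Population analysis during tomopenem dose-ranging runs in the in vitro PK model (10^6 CFU/ml, T>MIC 0-100%). […] Growth counted as log CFU/ml, detection limit 2 log10.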
# [13] = test system: Staphylococcus aureus; assay: Antibacterial activity against methicillin-resistant Staphylococcus aureus 33829 in in vitro pharmacokinetic model assessed as viable count at 2 times of MIC; assay type: functional
# How it was run: (§3)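 Preexposure population analysis: time-zero model samples plated on nutrient agar without drug and with drug at multiples of the 10% broth MIC. Growth reported as log CFU/ml, detection limit 2 log10.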
# [14] = test system: Staphylococcus aureus; assay: Antibacterial activity against methicillin-resistant Staphylococcus aureus 33827 by 10% MH broth method; assay type: functional
# How it was run: (§4)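 Broth dilution MIC per CLSI, run in 10% Mueller-Hinton broth at nondoubling dilutions.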
# [15] = test system: Staphylococcus aureus; assay: T>MIC for 2-log drop in count in methicillin-resistant Staphylococcus aureus 33829 in in vitro pharmacokinetic model after 24 hrs using 10^6 CFU/ml inoculum; assay type: functional
# [16] = test system: Staphylococcus aureus; assay: Antibacterial activity against methicillin-resistant Staphylococcus aureus 33829 assessed as viable count at 2 times of MIC after 24 hrs using 10^6 CFU/ml inoculum; assay type: functional, organism-based
# [17] = test system: Staphylococcus aureus; assay: Antibacterial activity against methicillin-resistant Staphylococcus aureus 33829 infected in in vitro pharmacokinetic model assessed as reduction in viable count at 1500 mg, iv every 8 hrs measured after 36 hrs using 10^6 CFU/ml inoculum; assay type: functional; how it was run: as §2
# [18] = test system: Staphylococcus aureus; assay: Antibacterial activity against methicillin-resistant Staphylococcus aureus 33827 infected in in vitro pharmacokinetic model assessed as reduction in viable count at 750 mg, iv every 8 hrs measured after 24 hrs using 10^8 CFU/ml inoculum; assay type: functional; how it was run: as §2
# [19] = test system: Staphylococcus aureus; assay: Antibacterial activity against methicillin-resistant Staphylococcus aureus 33820 by 10% MH broth method; assay type: functional; how it was run: as §4
# [20] = test system: Staphylococcus aureus; assay: Antibacterial activity against methicillin-resistant Staphylococcus aureus 33827 infected in in vitro pharmacokinetic model assessed as reduction in viable count at 750 mg, iv every 8 hrs measured after 48 hrs using 10^8 CFU/ml inoculum; assay type: functional; how it was run: as §2
# [21] = test system: Staphylococcus aureus; assay: Antibacterial activity against methicillin-resistant Staphylococcus aureus 33829 infected in in vitro pharmacokinetic model assessed as reduction in viable count at 1500 mg, iv every 8 hrs measured after 24 hrs using 10^6 CFU/ml inoculum; assay type: functional; how it was run: as §2
# [22] = test system: Staphylococcus aureus; assay: Antibacterial activity against methicillin-resistant Staphylococcus aureus 33922 infected in in vitro pharmacokinetic model assessed as reduction in viable count at 1500 mg, iv every 8 hrs measured after 48 hrs using 10^6 CFU/ml inoculum; assay type: functional
# [23] = test system: Staphylococcus aureus; assay: Antibacterial activity against methicillin-resistant Staphylococcus aureus 33827 infected in in vitro pharmacokinetic model assessed as reduction in viable count at 750 mg, iv every 8 hrs measured after 36 hrs using 10^6 CFU/ml inoculum; assay type: functional; how it was run: as §2
# [24] = test system: Staphylococcus aureus; assay: AUBKC (0 to 24 hrs) in methicillin-resistant Staphylococcus aureus 33829 infected in in vitro pharmacokinetic model at 750 mg, iv every 8 hrs using 10^6 CFU/ml inoculum; assay type: functional; how it was run: as §1
# [25] = test system: Staphylococcus aureus; assay: Antibacterial activity against methicillin-resistant Staphylococcus aureus 33829 in in vitro pharmacokinetic model assessed as viable count at 4 times of MIC; assay type: functional; how it was run: as §3
# [26] = test system: Staphylococcus aureus; assay: T>MIC for 2-log drop in count in methicillin-resistant Staphylococcus aureus 33815 in in vitro pharmacokinetic model after 24 hrs using 10^8 CFU/ml inoculum; assay type: functional
# [27] = test system: Staphylococcus aureus; assay: T>MIC for 4-log drop in count in methicillin-resistant Staphylococcus aureus 33815 in in vitro pharmacokinetic model after 24 hrs using 10^8 CFU/ml inoculum; assay type: functional
# [28] = test system: Staphylococcus aureus; assay: Antibacterial activity against methicillin-resistant Staphylococcus aureus 33922 infected in in vitro pharmacokinetic model assessed as time required to 99.9% killing at 750 mg, iv every 8 hrs using 10^8 CFU/ml inoculum; assay type: functional
smiles,measurement,setting,value
C[C@@H](O)[C@H]1C(=O)N2C(C(=O)O)=C(S[C@H]3C[C@@H](C(=O)N4CC[C@H](NC(=O)CNC(=N)N)C4)N(C)C3)[C@H](C)[C@H]12 [TOMOPENEM],Time,[1],16 h
same,log10CFU/ml,[2],4
same,MIC,[3],0.04 µg/mL
same,log10CFU/ml,[4],4.2
same,AUBC,[5],30.9 log10CFU/ml.hr
same,fT>MIC,[6],73%
same,AUBC,[7],93.5 log10CFU/ml.hr
same,fT>MIC,[8],4.7%
same,MIC,[9],16 µg/mL
same,log10CFU/ml,[10],4.4
same,log10CFU/ml,[11],4
same,Activity,[12],Active
same,log10CFU/ml,[13],5.8
same,MIC,[14],0.75 µg/mL
same,fT>MIC,[15],20.8%
same,Activity,[16],inactive
same,log10CFU/ml,[17],4
same,log10CFU/ml,[18],5.2
same,MIC,[19],6 µg/mL
same,log10CFU/ml,[20],5.9
same,log10CFU/ml,[21],4.2
same,log10CFU/ml,[22],4.2
same,log10CFU/ml,[23],3.7
same,AUBC,[24],25 log10CFU/ml.hr
same,log10CFU/ml,[25],5.4
same,fT>MIC,[26],2%
same,fT>MIC,[27],6.5%
same,Time,[28],12 h

# From ChEMBL document CHEMBL1255300, “Pharmacodynamics of the antibacterial effect and emergence of resistance to tomopenem, formerly RO4908463/CS-023, in an in vitro pharmacokinetic model of Staphylococcus aureus infection” (Antimicrob Agents Chemother, 2008)
